CFTR F508del cor: CFTR F508del correction in bronchial cells; 350,000 compounds, 0.36% hits; activity (quench increase), % at 7.58 µM; CFBE cells, YFP halide quenching; stimulated with forskolin plus potentiator P3; % fluorescence drop versus neutral controls;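 active = mean added fluorescence quench of at least 8% versus neutral control, with both replicates also reaching 8%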;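 also: cells transiently co-express mutant CFTR-F508del with the halide-sensitive YFP; corrector assay measuring rescue of mutant channel to the surface after 24 h compound exposure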
LMPTP block: blocks human LMPTP phosphatase | P24666 | recombinant LMPTP-A, OMFP fluorogenic substrate, fluorescence intensity | inhibition, % at 20 µM | 360,000 compounds, 0.22% hits;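 active = compounds that cut the enzyme signal by at least half of the control window in the single-dose screen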
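test system = LMPTP-A | amount = 0.625 nM LMPTP-A final | reagent = fluorogenic phosphatase substrate OMFP at 400 µM final | incubation = 50 min at room temperature | benchmarks = no-enzyme low control, uninhibited high control | medium = Bis-Tris pH 6.0, DTT, detergent | signal = fluorescence intensity of OMFP turnover product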
Scp1 inh: blocks human Scp-1 phosphatase activity; Q9GZU7; Recombinant Scp1, phosphopeptide, malachite green phosphate absorbance; 340,000 compounds, 0.88% hits; inhibition, % at 20 µM;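 active = inhibition above about 50% at 20 µM, limit read from the data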
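Test system: SCP-1 catalytic domain; Buffer or medium: Acidic Tris acetate buffer with magnesium and detergent; Also added: Phosphorylated 17-residue peptide substrate; Compound: single 20 µM dose, 1% DMSO; Schedule: enzyme reaction 45 min at room temperature, colour 5 min, stabilisation 30 min; Signal: Phosphate-binding colour reagent, absorbance read at 630 nm.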
SUMO1 PPI mod: modulators of human SUMO1-mediated protein-protein interactions. 360,000 compounds, 0.33% hits. AID 602429. P63165. inhibition, % at 20 µM. SUMO1 binding to a labelled peptide, TR-FRET, 1 h; in the data active = inhibition above about 37%
Target sequence (P63165 whole entry, looked up): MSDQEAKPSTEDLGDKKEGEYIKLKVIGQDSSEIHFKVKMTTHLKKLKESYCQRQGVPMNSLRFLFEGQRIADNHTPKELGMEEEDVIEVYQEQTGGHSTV
STEP block: STEP (human) phosphatase inhibition; P54829; recombinant STEP, OMFP fluorogenic substrate, fluorescence; inhibition, % at 20 µM; 360,000 compounds, 0.25% hits;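 active = inhibition at 20 µM, scaled per plate between control wells, above about 37%, limit read from the data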
Target sequence (P54829 whole entry, looked up): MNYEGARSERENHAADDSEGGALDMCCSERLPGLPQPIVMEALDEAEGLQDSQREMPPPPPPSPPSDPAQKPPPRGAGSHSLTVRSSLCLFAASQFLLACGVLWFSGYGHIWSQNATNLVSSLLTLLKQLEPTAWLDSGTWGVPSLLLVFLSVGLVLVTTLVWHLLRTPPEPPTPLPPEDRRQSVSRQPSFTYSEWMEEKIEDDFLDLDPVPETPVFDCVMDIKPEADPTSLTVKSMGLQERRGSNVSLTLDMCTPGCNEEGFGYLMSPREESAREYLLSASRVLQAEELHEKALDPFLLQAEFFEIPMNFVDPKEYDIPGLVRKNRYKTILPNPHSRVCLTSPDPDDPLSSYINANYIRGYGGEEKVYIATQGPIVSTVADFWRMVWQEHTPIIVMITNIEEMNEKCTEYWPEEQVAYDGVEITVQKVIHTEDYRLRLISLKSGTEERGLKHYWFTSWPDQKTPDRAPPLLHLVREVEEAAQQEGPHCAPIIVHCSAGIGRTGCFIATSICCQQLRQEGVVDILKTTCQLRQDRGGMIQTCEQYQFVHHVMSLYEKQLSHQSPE
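Measure: Control-normalized % inhibition with plate pattern correction | Test system: STEP phosphatase, cell-free reaction | Medium: pH 6.0 Bis-Tris with DTT and Tween 20 | Technique: Fluorescence, 480/540 nm | Times: Reaction 20 min, ambient temperature | Doses: Single compound dose of 20 µM, 1% DMSO final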
DNMT1 block: inhibitors of human DNMT1; P26358; DNMT1 molecular beacon, Hinp1I cleavage, fluorescence; inhibition (reported as % activation of signal), % at 10 µM; 360,000 compounds, 0.83% hits; in the data active = inhibition above about 50%
Scp-1 conf: confirmation of human Scp-1 phosphatase inhibitors; shares compounds with Scp1 inh; inhibition, % at 20 µM; recombinant SCP-1 catalytic domain, phosphate release, malachite green absorbance; 2,500 compounds, 61% hits; AID 540281
MG interference: interferes with malachite green readout, flagging false Scp-1 hits. shares compounds with Scp1 inh. Colorimetric interference counterscreen, malachite green absorbance 630 nm. apparent inhibition (interference), % at 20 µM. 2,500 tested, under 10 active;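 also: compounds added after enzyme reaction finished so only phosphate colour detection is probed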
Scp-1 Tm shift: binds human Scp-1, shifting its melting temperature. shares compounds with Scp1 inh. Recombinant SCP1, Sypro Orange thermal shift Tm. thermal shift relative to vanadate control, % at 40 µM. 1,500 compounds, 25% hits;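 active = substances whose mean melting-temperature shift, as a percentage of the reference inhibitor's shift, reaches about 5.3%, limit read from the data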
Numbers stand for hits. Rows were chosen to be rich in hits. Some 1.6% of all compounds tested hit in one or more screens of this group.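 The calls were made as follows, unless noted: active = inhibition of at least 30% at 20 µM; inactive = the rest.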

Screening CCOc1ccc(NCC(=O)c2ccc(C)cc2)cc1 returned CFTR F508del cor inactive, LMPTP block inactive, Scp1 inh inactive, SUMO1 PPI mod inactive, STEP block inactive and DNMT1 block inactive.
`CCOc1nc(Nc2ccc(OC)cc2)nc(OCC)n1` gave LMPTP block inactive, Scp1 inh 67, SUMO1 PPI mod inactive, STEP block inactive, DNMT1 block inactive, Scp-1 conf inactive and MG interference inactive.
For COC(=O)c1ccccc1NC(=O)CN1CCC(n2nnc3cc(F)ccc32)CC1 the results were LMPTP block inactive, Scp1 inh inactive, SUMO1 PPI mod inactive, STEP block inactive and DNMT1 block inactive.
COc1ccc(-c2cc3ccccc3oc2=O)cc1NC(=O)c1ccc([N+](=O)[O-])o1 was read as LMPTP block inactive, Scp1 inh inactive, SUMO1 PPI mod inactive, STEP block inactive and DNMT1 block inactive.
Screening O=C(N/N=C/c1ccc2ccccc2c1)c1ccc(COc2ccc3c(c2)CCC3)o1 returned LMPTP block inactive, Scp1 inh 102, SUMO1 PPI mod inactive, STEP block inactive, DNMT1 block inactive, Scp-1 conf 71, MG interference inactive and Scp-1 Tm shift inactive.
`CCn1c(SCC(=O)N/N=C/C(C)=C/c2ccco2)nnc1-c1ccccc1` gave LMPTP block inactive, Scp1 inh 88, SUMO1 PPI mod inactive, STEP block inactive, DNMT1 block inactive, Scp-1 conf 50, MG interference inactive and Scp-1 Tm shift inactive.
Screening CCCCCc1ccnc(CC(=O)c2ccc(OC)cc2)c1 returned CFTR F508del cor inactive, LMPTP block inactive, Scp1 inh 94.0, SUMO1 PPI mod inactive, STEP block inactive, DNMT1 block inactive, Scp-1 conf inactive and MG interference inactive.
`C[C@@H]1CC=C[C@@H]2[C@H]1C(=O)N(Cc1ccccc1)[C@H]2c1cccc(C#Cc2ccccc2)c1` gave CFTR F508del cor inactive, LMPTP block inactive, Scp1 inh 70, SUMO1 PPI mod inactive, STEP block inactive, DNMT1 block inactive, Scp-1 conf 42, MG interference inactive and Scp-1 Tm shift inactive.
For C[C@@H](NC(=O)C[C@H]1C=C[C@H](NC(=O)C2CCC2)[C@@H](CO)O1)c1ccccc1 the results were CFTR F508del cor inactive.
For Cc1ccc(OCC(=O)NNC(=O)Cn2nnc(-c3ccccc3)n2)cc1 the results were CFTR F508del cor inactive, LMPTP block inactive, Scp1 inh 53, SUMO1 PPI mod inactive, STEP block inactive, DNMT1 block inactive, Scp-1 conf 41, MG interference inactive and Scp-1 Tm shift inactive.
`C[n+]1ccc(C(=O)Nc2ccccc2Cl)cc1` gave LMPTP block inactive, Scp1 inh 98, SUMO1 PPI mod inactive, STEP block inactive, DNMT1 block inactive, Scp-1 conf 90, MG interference inactive and Scp-1 Tm shift inactive.
`C/C=C/c1ccc([C@@H]2[C@@H](CO)N3CCCCN(S(=O)(=O)c4cccc(C)c4)C[C@@H]23)cc1` gave CFTR F508del cor inactive.
`O=S(=O)(c1cccc(COc2ccc(Cl)cc2Cl)c1)N1CCOCC1` gave CFTR F508del cor inactive, LMPTP block inactive, Scp1 inh inactive, SUMO1 PPI mod inactive, STEP block inactive and DNMT1 block inactive.
Screening C[C@@H](NC(=O)C[C@@H]1C=C[C@H](NC(=O)c2cccnc2)[C@@H](CO)O1)c1ccccc1 returned CFTR F508del cor inactive.
COc1ccc(NC(=O)Nc2nnc(-c3ccccc3F)s2)cc1 was read as CFTR F508del cor inactive, LMPTP block inactive, Scp1 inh inactive, SUMO1 PPI mod inactive, STEP block inactive and DNMT1 block inactive.
Screening COc1ccc(Cl)cc1NC(=O)CN(C)CC(=O)Nc1ccc(Br)cc1 returned CFTR F508del cor inactive, LMPTP block inactive, Scp1 inh inactive, SUMO1 PPI mod inactive, STEP block inactive and DNMT1 block inactive.
`N#CC1=C(SCC(=O)Nc2ccc(C(=O)O)cc2)NC(=O)CC1c1ccco1` (stereo unspecified) gave CFTR F508del cor inactive, LMPTP block inactive, Scp1 inh 52, SUMO1 PPI mod inactive, STEP block inactive, DNMT1 block inactive, Scp-1 conf 46, MG interference inactive and Scp-1 Tm shift inactive.
For C[C@@H](O)C#Cc1cnc2c(c1)C(=O)N([C@@H](C)CO)C[C@H](C)[C@H](CN(C)C(=O)c1ccccc1)O2 the results were CFTR F508del cor inactive.
`Cc1nc(CSc2nsc(/C=C/N(C)C)c2C#N)cs1` gave CFTR F508del cor inactive, LMPTP block inactive, Scp1 inh inactive, SUMO1 PPI mod inactive, STEP block inactive and DNMT1 block inactive.
`CC(=O)Nc1ccc(S(=O)(=O)/N=C2/NC(=O)/C(=C\c3ccco3)S2)cc1` gave CFTR F508del cor inactive, LMPTP block inactive, Scp1 inh 52.6, SUMO1 PPI mod inactive, STEP block inactive, DNMT1 block 50.6, Scp-1 conf 54.1, MG interference inactive and Scp-1 Tm shift 10.3.
`CCCNC(=O)N1[C@H](C#N)[C@H](c2ccccc2C2=CCCC2)[C@@H]1CO` gave CFTR F508del cor inactive.
`Cc1ccc(NC(=O)CSc2ccccc2NC(=O)c2ccccc2Cl)cc1Cl` gave LMPTP block inactive, Scp1 inh 89.7, SUMO1 PPI mod inactive, STEP block inactive, DNMT1 block inactive, Scp-1 conf 63.2, MG interference inactive and Scp-1 Tm shift inactive.
C[C@@H]1CCCCO[C@@H](CN(C)CC2CCCCC2)[C@@H](C)CN([C@H](C)CO)C(=O)c2cc(NC(=O)CCCCCC(=O)Nc3ccccc3N)ccc2O1 was read as CFTR F508del cor inactive.

Screens: PubChem BioAssay, several laboratories
